An excerpt weighted towards active compounds, which were near 2% of everything screened.
Hep lipid drop: modulators of hepatic lipid droplet formation; 240,000 compounds, 0.4% hits; inhibition, % at 6.5 µM; AML12 mouse hepatocytes, oleate lipid droplets, BODIPY imaging;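 active = lipid droplet intensity inhibited by at least 50%, with more than 500 cells counted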
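material = mouse AML12 hepatocyte cell line, fixed after treatment | also added = 100 µM oleic acid challenge | doses = compound at 6.5 µM only | schedule = overnight exposure | technique = Image-based BODIPY and DAPI two-channel analysis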
L929 necroptosis: blocks zVAD induced death of L929 cells. L929 zVAD necroptosis rescue, ATP luminescence, 24 h; with zVAD 60 µM. viability rescue, % at 10 µM. 220,000 compounds, 0.38% hits;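 active = activation, scaled between plate controls, above about 75%, limit read from the data; inactive = activation under that limit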
TNF necrop inh: TNF-alpha cell death inhibition in Jurkat FADD-/- cells; Jurkat FADD-/- TNF necroptosis rescue, ATP luminescence, 24 h; 0 = TNF only, 100 = no-TNF cells; activation (protection from cell death), % at 10 µM; 220,000 compounds, 0.068% hits; AID 463075;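 active = activation, meaning protection from cell death, of at least 50% relative to plate controls; inactive = activation below 50%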;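 note: necroptosis triggered by 40 ng/mL TNF-alpha added together with compound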
PfM18AAP inh: blocks P. falciparum M18 aspartyl aminopeptidase | recombinant PfM18AAP, H-Glu-NHMec fluorogenic cleavage | inhibition, % at 7.35 µM | 290,000 compounds, 1.2% hits | AID 1822;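 active = inhibition above the campaign mean inhibition over all tested compounds plus 3 SD, cut at about 28% in these data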
RBBP9 inhibitor: inhibitors of human serine hydrolase RBBP9 | O75884 | recombinant RBBP9, FP-Rh probe fluorescence polarization | inhibition, % at 7.94 µM | 220,000 compounds, 0.2% hits;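 active = inhibition above the campaign mean of all tested compounds plus 3 SD, cut at about 14% in these data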
Target sequence (O75884 whole entry, looked up): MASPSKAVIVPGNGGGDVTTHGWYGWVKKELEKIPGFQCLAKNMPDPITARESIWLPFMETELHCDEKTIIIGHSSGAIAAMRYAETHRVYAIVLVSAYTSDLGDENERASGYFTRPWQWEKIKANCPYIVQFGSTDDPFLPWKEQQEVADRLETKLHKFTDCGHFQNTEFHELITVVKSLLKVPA
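Assay system: recombinant human RBBP9; Reagent: Serine-hydrolase probe FP-Rh, 375 nM pre-mixing; Doses: 7.94 µM single dose, 0.794% DMSO; Incubation: 30 min then 45 min, 25 °C; Detection: fluorescence polarization (mP), excitation 525 nm, emission 598 nm; Evaluation: percent inhibition from mP, scaled between DMSO and no-protein wells.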
Tb hexokinase: T. brucei hexokinase 1 inhibition; 220,000 compounds, 0.11% hits; AID 1430; recombinant TbHK1, G6PDH-coupled NADH A340; inhibition, % at 10 µM;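 active = inhibition of 50% or more in the single-dose primary screen; inactive = inhibition below 50%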
Of the large screens only hits and unclear results are named; the others gave an inactive call.

Cc1ccccc1N=Cc1cccc(O)c1O	PfM18AAP inh 30 (no result: L929 necroptosis)
O=C(CN(Cc1ccco1)C(=O)Cn1nnc(-c2cccs2)n1)NCC1CCCO1 (stereo unspecified)	none
CCOC(=O)c1cnc(SC2CC(=O)N(c3cccc(OC)c3)C2=O)nc1N (stereo unspecified)	PfM18AAP inh 29 (no result: Hep lipid drop)
CSc1nc2c(c(=O)[nH]1)C(c1cccc(Cl)c1)CC(=O)N2 (stereo unspecified)	none
CC(=O)Nc1nc(C)c(-c2csc(Nc3ccc(O)cc3)n2)s1	L929 necroptosis 77, PfM18AAP inh 28
CCOC(=O)NN1C(=O)c2ccccc2NC1c1ccccc1 (stereo unspecified)	none
CC(C)(C)n1nnnc1C(c1ccncc1)N1CCN(c2ccc(O)cc2)CC1 (stereo unspecified)	PfM18AAP inh 30
O=C(NN=C1CCCC1)c1cc(Br)ccc1O	none (no result: L929 necroptosis, TNF necrop inh, RBBP9 inhibitor, Tb hexokinase)
O=C(O)c1cc([N+](=O)[O-])ccc1NCc1ccccc1	none
CC(OC(=O)c1ccncc1)C(=O)Nc1cccc(Cl)c1 (stereo unspecified)	none (no result: Hep lipid drop)
CC(N=Cc1cccc(O)c1O)c1ccccc1 (stereo unspecified)	PfM18AAP inh 31
OC(c1ccccc1)c1nc2ccccc2s1 (stereo unspecified)	TNF necrop inh 50.0 (no result: Hep lipid drop)
CCC/C=N/Nc1nc2ccccc2s1	PfM18AAP inh 35
O=C(CSc1nnc(-c2ccncc2)o1)Nc1nncs1	none (no result: L929 necroptosis, TNF necrop inh, RBBP9 inhibitor, Tb hexokinase)
COc1ccc(C2c3sc(=O)[nH]c3SC3C(=O)N(c4ccccc4)C(=O)C32)cc1 (stereo unspecified)	none
O=C(CN1CCN(S(=O)(=O)c2ccc(Br)cc2)CC1)N/N=C/c1ccccc1C(=O)O	none (no result: L929 necroptosis, TNF necrop inh, RBBP9 inhibitor, Tb hexokinase)
COC(=O)c1ccc(C2/C(=C(\O)c3ccc4c(c3)OCCO4)C(=O)C(=O)N2CCCN2CCOCC2)cc1 (stereo unspecified)	none (no result: L929 necroptosis, TNF necrop inh, RBBP9 inhibitor, Tb hexokinase)
Cc1occc1-c1nnc(SCC(=O)N2c3ccccc3CCc3ccccc32)n1C	none (no result: Hep lipid drop)
O=C(O)c1ccc(CN(c2ccccc2)S(=O)(=O)c2ccccc2)cc1	none (no result: L929 necroptosis, TNF necrop inh, RBBP9 inhibitor, Tb hexokinase)
NC(=S)N/N=C/c1ccc(-c2ccc([N+](=O)[O-])cc2)o1	PfM18AAP inh 42
NC(=NCCc1ccccc1)NS(=O)(=O)c1ccccc1F	none (no result: L929 necroptosis, TNF necrop inh, RBBP9 inhibitor, Tb hexokinase)
O=C(NCc1n[nH]c(=S)n1-c1ccc(F)cc1)c1ccc(S(=O)(=O)N2CCOCC2)cc1	PfM18AAP inh 28
CCN(CC)S(=O)(=O)c1ccc2c(c1)N(CC(=O)Nc1cccnc1Cl)C(=O)CO2	none
Cc1ccc2c(c1)Sc1c(ccc3ccccc13)N2	PfM18AAP inh 28
CC1=CCC(/C=N\Nc2nnc3c(n2)[nH]c2ccccc23)CC1 (stereo unspecified)	PfM18AAP inh 35.8
O=S(=O)(Nc1ccon1)c1ccc(F)c(F)c1	none (no result: L929 necroptosis, TNF necrop inh, RBBP9 inhibitor, Tb hexokinase)
Cc1ccc(NC2c3ncccc3C(=O)N2Cc2ccco2)c(C)c1 (stereo unspecified)	none
Cc1csc(SCC(=O)NC(=O)NC2CCCC2)n1	TNF necrop inh 56.1
c1ccc2c(N3CCCCC3)nnc(N3CCCCC3)c2c1	TNF necrop inh 78.3
S=c1[nH]nc(-c2ccncc2)n1/N=C/C=C/c1ccco1	PfM18AAP inh 30.9
O=C(CN1CCN(S(=O)(=O)N2CCOCC2)CC1)Nc1cc(Cl)ccc1Cl	none (no result: L929 necroptosis, TNF necrop inh, RBBP9 inhibitor, Tb hexokinase)
O=C1C2Sc3[nH]c(=O)sc3C(c3ccccc3)C2C(=O)N1c1ccccc1 (stereo unspecified)	PfM18AAP inh 29 (no result: Hep lipid drop)
CC(C)(CCC(=S)N1CCOCC1)C1CCCCC1	PfM18AAP inh 30 (no result: Hep lipid drop, L929 necroptosis, TNF necrop inh, RBBP9 inhibitor, Tb hexokinase)
O=C(Nc1nc(=O)c2ccccc2s1)c1ccc(Cl)cc1	PfM18AAP inh 30
Cc1sc(NC(=O)CCCC(=O)O)c(C#N)c1C	PfM18AAP inh 29.9
Clc1ccc(C2=Nc3cc(Cl)ccc3OC2)cc1	none
O=[N+]([O-])c1ccc(N/N=C\c2cccn2-c2ccccc2)nc1	PfM18AAP inh 47.2 (no result: Hep lipid drop)
O=C1CCCC2=C1C(c1ccc(O)c(O)c1)c1c(ccc3ncccc13)N2 (stereo unspecified)	PfM18AAP inh 77
COc1ccc(CCNc2nc(=S)[nH]c3cc(OC)c(OC)cc23)cc1OC	L929 necroptosis 82.0
N#Cc1cc(N)ccc1Sc1ccc(Cl)cc1	none (no result: Hep lipid drop)
O=S(=O)(c1cccc(NC(=S)Nc2ccc(Br)cc2Cl)c1)N1CCOCC1	none (no result: Hep lipid drop)
Cc1cc(Cl)ccc1-n1c(-c2cccnc2)n[nH]c1=S	none
COc1ccc(-n2c(C)nc3sc4c(c3c2=O)CCC4)cc1	TNF necrop inh 93
O=C(NNc1ccc(-c2csnn2)cc1)c1cc(Cl)cc(Cl)c1	none
CCOC(=O)c1c(NC(=O)CSc2n[nH]c(-c3ccco3)n2)sc(C)c1C	PfM18AAP inh 31
CCc1ncc(CN2CCCCC2C(=O)Nc2ccc(Oc3ccccc3)nc2)cn1 (stereo unspecified)	none (no result: L929 necroptosis, TNF necrop inh, RBBP9 inhibitor, Tb hexokinase)
CC(C)CSc1nnc2c(n1)[nH]c1ccccc12	none (no result: Hep lipid drop)
O=C(O)CC(C(=O)O)N1C(=O)/C(=C/C=C/c2ccco2)SC1=S (stereo unspecified)	PfM18AAP inh 31
CC1(C)CC(=O)C2=C(C1)NC(=S)C(C#N)C21CCCCC1 (stereo unspecified)	PfM18AAP inh 29
CC(C)(C)OC(=O)N/N=C/c1cccn1-c1ccc([N+](=O)[O-])cc1	none
Cc1nc(Nc2nc(=O)c3ccccc3n2C)nc2c(C)cccc12	none (no result: Hep lipid drop)
Cc1nc(NCCCn2ccnc2)c2ccccc2n1	none (no result: Hep lipid drop)
COc1ccc(C2=Nn3c(nnc3-c3ccco3)SC2)cc1	none
c1ccc(C2=Nc3ccccc3OC2)cc1	PfM18AAP inh 31
CCOC(=O)c1c(NC(=O)CSc2n[nH]c(CNc3ccccc3)n2)sc(C)c1C	none
Cn1nccc1C(=O)Nc1sc2c(c1C(N)=O)CCCC2	none
O=C(Cc1noc2ccccc12)NNC(=S)Nc1ccccc1	PfM18AAP inh 30
CCOC(=O)NN1C(=O)c2ccccc2NC1c1ccccn1 (stereo unspecified)	PfM18AAP inh 30
Cc1ccc2c(c1)C(=O)C(=O)N2CCOc1ccccc1	PfM18AAP inh 38.7
COc1cc(CN2CCC(C(=O)N3CCC(C)CC3)CC2)cc(Br)c1O	PfM18AAP inh 31.4 (no result: Hep lipid drop)
NS(=O)(=O)c1ccc(N=Nc2c(=O)[nH]n3c(=O)c4c([nH]c23)CCCC4)cc1	PfM18AAP inh 48
N=C1/C(=C/c2coc3ccccc3c2=O)C(=O)N=C2SC(c3ccco3)=NN12	PfM18AAP inh 28.6
CCCCNC(=O)Nc1ncn[nH]1	PfM18AAP inh 29
O=C(Cn1cnc2ccccc2c1=O)c1cccs1	none
COC(=O)c1ccccc1NC(=O)CSc1n[nH]c(C)n1	PfM18AAP inh 30.3
COc1ccc(-c2c(C#N)c(N)nc3c2CCC3)cc1	none

Assay outcomes from PubChem.
